In publication PMC7312786 (Biochemistry, 2018):
Like-named read-outs stand apart in the source and are kept apart here.

Legend:
[1] = system: HAP-1 cells (hpol η-proficient, parental); assay: Cell viability; type: cell-based, human; details: read-out: EC50 of CDDP, cell viability, parental HAP-1
Procedure, shortened: (§1)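 HAP-1 parental or CRISPR hpol η-null cells in IMDM with 10% FBS and 1% antibiotic/antimycotic, passage 8–10, seeded 5000 cells/well. Next day: CDDP 0–100 μM alone or with 0.1 or 1 μM test compound, 48 h. Cells washed twice in DPBS, then 2 μM Calcein-AM for 30 min at 25 °C; fluorescence ex 490/em 520 nm. Viability as % of untreated. […] Combination index by Chou–Talalay.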

[2] = system: γH2AX in hpol η-proficient HAP-1 cells; assay: γH2AX immunoblotting, hpol η-proficient HAP-1 cells; type: cell-based, human; details: CDDP alone (0.5 μM)
Procedure, shortened: (§2)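 HAP-1 cells treated with DMSO or 0.5 μM CDDP combined with 0.1 or 1 μM test compound. Pellets lysed at 4 °C in HEPES pH 7.5/Triton X-100 buffer with phosphatase and protease inhibitors. 30–40 μg protein run on 4–20% SDS-PAGE, transferred to nitrocellulose. Probed with anti-γH2AX (S139) 1:1500 and HRP anti-rabbit 1:4000; β-actin loading control; chemiluminescence. Bands normalized to β-actin, relative to DMSO; three biological replicates; t test.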

[3] = system: γH2AX in hpol η-deficient HAP-1 cells; assay: γH2AX immunoblotting, hpol η-deficient HAP-1 cells; type: cell-based, human; details: CDDP (0.5 μM)
Procedure, shortened: as §2

[4] = system: hpol η-deficient HAP-1 cells; assay: Cell viability; type: cell-based, human
Procedure, shortened: as §1

pol binding to DNA = details: cited from earlier work
hpol η = target: T1, hpol η (Homo sapiens, UniProt Q9Y253); details: cited from earlier work
T1 sequence (Q9Y253 1-437): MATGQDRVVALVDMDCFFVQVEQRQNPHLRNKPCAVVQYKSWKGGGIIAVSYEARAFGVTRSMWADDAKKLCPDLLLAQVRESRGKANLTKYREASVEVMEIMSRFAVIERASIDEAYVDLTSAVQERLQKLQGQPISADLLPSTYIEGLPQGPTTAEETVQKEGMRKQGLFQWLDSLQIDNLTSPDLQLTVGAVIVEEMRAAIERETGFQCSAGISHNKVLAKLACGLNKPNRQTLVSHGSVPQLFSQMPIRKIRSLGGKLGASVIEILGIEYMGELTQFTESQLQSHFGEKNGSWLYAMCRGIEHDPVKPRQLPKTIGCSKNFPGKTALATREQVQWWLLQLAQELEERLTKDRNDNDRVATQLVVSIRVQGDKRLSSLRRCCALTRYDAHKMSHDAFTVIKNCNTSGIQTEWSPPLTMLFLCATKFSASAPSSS

Compound: N.N.[Cl][Pt][Cl] [CDDP, cis-diamminedichloroplatinum(II), reference compound]
- EC50 ([1]; CDDP + 0.1 μM PNR-7-02): 0.14 µM
- EC50 ([1]; CDDP + 1 μM PNR-7-02): 0.12 µM
- Amount of μH2AX [2]: did not change substantially
- Increase of μH2AX [3]: ~ 5 fold
- Reduction of CDDP EC50 by loss of hpol η ([4]; hpol η-deficient versus parental HAP-1): ~ 3 fold
- EC50 ([4]; read-out: EC50 of CDDP, cell viability, hpol η-deficient HAP-1, CDDP alone): 0.1 µM

Compound: CC(C)c1ccc2c(c1)c(SC(C)(C)C)c(CC(C)(C)C(=O)O)n2Cc1ccc(Cl)cc1 [MK-886]
- Impact on pol binding to DNA (pol binding to DNA): negligible impact

Compound: O=C1NC(=S)NC(=O)C1=Cc1cn(C(=O)c2ccccc2Br)c2ccc(Cl)cc12 [PNR-3-51, 5-((1-(2-bromobenzoyl)-5-chloro-1H-indol-3-yl)methylene)-2-thioxodihydropyrimidine-4,6(1H,5H)-dione]
- Specificity for hpol η over other pols (hpol η; over other TLS and DNA repair pols): less than 2 fold
- IC50 (hpol η; read-out: IC50 against hpol η, previous publication): ~30 µM

Compound: CCOc1nc2cccc(C(=O)OC(C)OC(=O)OC3CCCCC3)c2n1Cc1ccc(-c2ccccc2-c2nnn[nH]2)cc1 (stereo not shown) [candesartan cilexetil]
- Impact on pol binding to DNA (pol binding to DNA): negligible impact
